High-throughput results (PubChem BioAssay)
PHOSPHO1 block: inhibitors of human PHOSPHO1 phosphatase; 1.1% of 290,000 active; Q8TCT1; inhibition, % at 13.3 µM; AID 1565; recombinant PHOSPHO1, absorbance phosphatase assay; in the data active means inhibition above about 60%
Runt-CBFb FRET: inhibitors of human RUNX1 Runt domain binding to CBFb; 0.46% of 220,000 active; Q01196+Q13951; Cerulean-Runt/Venus-CBFb FRET ratio 530/480, 1 h; inhibition, % at 20 µM;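 active means inhibition over about 50% at 20 µM in the single-dose screen, limit read from the data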;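 further: 0% = DMSO wells and 100% = excess unlabeled CBFb competitor control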
Target sequence (Q01196 whole entry, looked up, the tested form may be a part): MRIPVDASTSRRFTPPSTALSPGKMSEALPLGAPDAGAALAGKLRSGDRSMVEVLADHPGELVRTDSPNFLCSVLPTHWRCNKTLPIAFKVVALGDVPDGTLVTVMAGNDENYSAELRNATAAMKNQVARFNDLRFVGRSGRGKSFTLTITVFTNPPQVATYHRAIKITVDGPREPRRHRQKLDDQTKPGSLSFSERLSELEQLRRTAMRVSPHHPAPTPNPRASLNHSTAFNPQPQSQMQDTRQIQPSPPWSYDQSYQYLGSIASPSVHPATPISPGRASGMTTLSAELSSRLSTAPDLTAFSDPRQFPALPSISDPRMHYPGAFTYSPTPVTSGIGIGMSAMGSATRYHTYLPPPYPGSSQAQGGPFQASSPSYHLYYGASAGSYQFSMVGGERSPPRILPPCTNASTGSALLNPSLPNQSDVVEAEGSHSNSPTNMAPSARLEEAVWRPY
Target sequence (Q13951 whole entry, looked up, the tested form may be a part): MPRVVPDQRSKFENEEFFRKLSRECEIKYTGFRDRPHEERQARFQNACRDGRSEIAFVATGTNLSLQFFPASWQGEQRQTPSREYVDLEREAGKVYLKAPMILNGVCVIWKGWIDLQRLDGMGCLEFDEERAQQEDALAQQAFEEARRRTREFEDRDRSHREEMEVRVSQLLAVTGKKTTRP
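Measured by: fluorescence energy transfer, 422 nm excitation, 530/480 nm emission; Assay system: Cerulean-Runt domain; Medium: Tris pH 7.5 buffer with BSA; Measure: loss of energy transfer signal; Controls: 5 µM unlabeled CBFb as full-inhibition high control; Incubation: protein complex preformed 1 h, compound exposure 1 h, room temperature, dark.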
HMGR II inh: E. faecalis class II HMG-CoA reductase inhibition; purified E. faecalis HMGR, NADPH absorbance 340 nm kinetic; inhibition, % at 10 µM; 0.41% of 190,000 active;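 active means inhibition above a set limit, the median over all tested compounds plus 3 SD, cut at about 9.5% in these data; inconclusive means no clear call, values can overlap the other calls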;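 further: enzyme runs in reverse so mevalonate oxidation gives rising NADPH absorbance; 0% = complete reaction with DMSO and 100% = background rate lacking mevalonate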
RanGTP-Imp inh: disruptors of Ran-importin-beta complex formation – biochemical, FRET, CFP-Ran, YFP-importin-beta, homogeneous, primary screen | inhibition, % (concentration not given with the values) | 1.1% of 300,000 active | cell-free CFP-Ran/YFP-importin-beta FRET ratio | AID 2216;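 active means more than half of the replicate wells show a fall in the fluorescence ratio signal beyond about 16%, limit read from the data, passing the limit was not always enough; inconclusive means exactly half of the replicate wells pass the set limit; inactive means fewer than half of replicates pass the limit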;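 further: 0% = DMSO wells and 100% = Ran loaded with GDP instead of GTP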
Wee1 stabilizer: human Wee1 degradation inhibition, primary screen | P30291 | HeLa Luc-Wee1K328M stability, luciferase luminescence; 100% = proteasome inhibitor MG132 effect | reporter increase, % at 5 µM | 1.2% of 220,000 active | AID 1321;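 active means activation above the mean of all tested compounds plus 3 SD, set per screening run, cut at about 8.8% in these data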;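 further: cells exposed to compound for 20 h before luminescence read; 0% = DMSO alone and 100% = MG132 at 30 µM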
Runt-SMMHC FRET: Runt domain-CBFb-SMMHC interaction inhibition; Q01196+Q13951; Cerulean-Runt/Venus-CBFb-SMMHC FRET ratio 530/480, 1 h; inhibition, % at 20 µM; 0.74% of 220,000 active; AID 1434;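 active means mean inhibition across duplicate retests at 20 µM reaching about 50%, limit read from the data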;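 further: 0% = DMSO wells and 100% = wells with excess untagged CBFb-SMMHC; inhibitors lower the FRET ratio by blocking Runt binding to CBFb-SMMHC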
Active calls of the source: *; ? = inconclusive; . = no result given. Sampled rows, rich in hits. Any-hit rate of the full collection: about 3.4%.

SMILES	PHOSPHO1 block	Runt-CBFb FRET	HMGR II inh	RanGTP-Imp inh	Wee1 stabilizer	Runt-SMMHC FRET
Cc1nc(Nc2ccccc2)sc1C(=O)Nc1ccccc1	34.2	-1.1	.	3.6	-1.3	-1.9
CC1CCCCC1NC(=O)Cn1cccc1C(=O)c1ccccc1 (centres undefined)	69.7*	.	.	-3.1	.	.
COc1ccc(F)cc1C(=O)C1CCCN(C(=O)CSc2ccccn2)C1 (centres undefined)	35.4	0.8	2.6	-1.4	-0.6	3.0
COc1ccc2[nH]cc(C(=O)CCl)c2c1	29.8	0.0	.	0.3	1.6	-1.9
C=CCS(=O)(=O)N1CCCC(Cc2ccccc2C)(C(=O)OCC)C1 (centres undefined)	24.7	.	.	2.5	.	.
O=C(Cc1nc2ccccc2s1)c1ccc(O)cc1O	-13.6	35.7	-0.5	0.0	-3.5	114.0*
COC(CNC(=O)c1ccc(Cn2c(=S)[nH]c3cc4c(cc3c2=O)OCO4)cc1)OC	79.0*	26.6	-1.2	125.2*	1.9	32.3
O=c1cc(CSc2ccc(Cl)cc2)nc(-c2ccccn2)[nH]1	.	.	.	-2.8	.	.
Cc1occc1C(=O)NNC(=S)Nc1cccc([N+](=O)[O-])c1	88.3*	1.5	-1.9	-0.8	-1.0	2.0
CC(=O)C1=C(C)NC(SCC(=O)c2ccc(Cl)cc2)=C(C#N)C1CC(C)C (centres undefined)	87.4*	1.2	-3.2	4.8	0.5	7.6
Cc1ccc(S(=O)(=O)N(CCC#N)C2CCCCC2)c2nsnc12	4.7	-3.7	-4.6	-2.7	-1.0	-4.5
C=CCSc1nnc2c(n1)OC(c1cccnc1)N(C(C)=O)c1ccccc1-2 (centres undefined)	15.9	-1.8	-1.9	-3.9	-1.6	-6.3
CC(=O)N=c1c(C#N)cc2c(=O)n3cccc(C)c3nc2n1Cc1ccco1	-32.0	9.6	.	80.3*	9.1*	88.1*
O=C(COc1ccc(F)cc1Br)N1CCN(S(=O)(=O)/C=C/c2ccccc2)CC1	61.5*	-4.2	-10.8	-0.4	7.0	-0.6
S=C1NCN(CCc2ccccc2)CN1Cc1ccccc1	-4.4	0.0	.	-1.4	9.6*	-0.3
O=C1CC(c2ccccc2)CN1C(=O)c1cccnc1 (centres undefined)	28.7	0.6	2.3	-2.6	-1.8	-1.1
Cc1cc(C)nc(SCC(=O)Nc2ccc(S(=O)(=O)Nc3ncccn3)cc2)n1	8.0	.	2.1	1.7	2.5	.
O=C(NC(=S)N1CCCCC1)C12CC3CC(CC(C3)C1)C2	83.7*	-2.9	-6.7	-5.0	0.6	1.5
Cc1cccn2c(=O)c(/C=C(\C#N)C(N)=O)c(N3CCN(Cc4ccc5c(c4)OCO5)CC3)nc12	-7.9	121.9*	1.4	7.8	0.2	.
COc1cc(OC)c2cc(C(=O)N[C@H](C(=O)N3CCC[C@H]3C(=O)O)C(C)C)n(C)c2c1	39.5	.	.	3.0	.	.
CC12CCC(C(=O)N(CSC(=S)N/N=C\c3ccccc3O)C1=O)C2(C)C (centres undefined)	8.2	-5.6	9.9*	-1.7	-1.8	-16.9
Cc1ccc(OC(C)C(=O)Nc2ccc3c(c2)n(C)c(=O)n3C)cc1C (centres undefined)	60.0*	.	.	-1.1	.	.
O=C(O)c1cccc2c1/C(=N/Nc1ccc([N+](=O)[O-])cc1[N+](=O)[O-])c1ccccc1-2	22.7	.	.	4.2	.	.
Cc1ccccc1C(=O)N1CCC(C(=O)Nc2ccccc2N2CCCC2)CC1	.	.	.	6.8	.	.
CSc1ccc(C2CC(=O)Nc3nc(SC)[nH]c(=O)c32)cc1 (centres undefined)	4.0	-1.3	22.1*	4.4	1.6	1.6
SMILES	PHOSPHO1 block	Runt-CBFb FRET	HMGR II inh	RanGTP-Imp inh	Wee1 stabilizer	Runt-SMMHC FRET
COCCN(C(=O)CNC(=O)c1cccs1)C(C(=O)NC1CCCC1)c1cccs1 (centres undefined)	29.6	-2.9	3.6	-0.9	9.8*	2.7
CCOc1ccccc1NC(=O)c1cc(S(=O)(=O)NCc2ccco2)ccc1F	35.5	.	.	2.5	.	.
COc1nc(-c2ccccc2)ccc1-c1noc(-c2ccccc2)n1	10.5	-0.7	2.9	10.3	-0.5	0.7
COC(=O)C(Cc1c[nH]c2ccccc12)NC(=O)C1CC1 (centres undefined)	23.7	.	.	3.1	.	.
COc1cccc2c1cc1c(=O)n(CC(=O)NCCCN3CCN(C)CC3)nc(C)n12	39.9	.	.	2.9	.	.
CNS(=O)(=O)c1ccc(CCC(=O)N2CCOCC2)cc1	.	.	.	4.2	.	.
Cc1ccccc1N=Nc1ccc(O)c2ncccc12	-4.6	-6.9	0.3	-6.3	0.1	-3.9
CC(=O)C1=C(O)C(=O)N(c2nccs2)C1c1ccc(Br)cc1 (centres undefined)	17.4	4.7	-1.0	1.6	9.1*	0.4
COC(=O)C1=C(C)NC(C)=C(C(=O)OC)C1C1CC=CCC1 (centres undefined)	-2.3	-3.5	14.9*	?	4.9	-3.5
CCN(CC)c1ccc(C(=S)N2CCN(c3ccccc3)CC2)cc1	74.0*	7.6	0.8	-0.3	-3.1	0.5
Cc1sc2ncn(CC(=O)N3CCC(C(N)=O)CC3)c(=O)c2c1S(=O)(=O)N1CCOCC1	23.0	.	.	-3.8	.	.
CN(CCO)c1cc(NCCCN2CCC(Cc3ccccc3)CC2)c2nonc2c1[N+](=O)[O-]	-36.8	-2.3	13.5*	8.5	-2.0	-6.7
COc1ccc(-c2oc3cccnc3c2C#CC2(O)CCCCC2)cc1	4.0	.	.	22.6*	.	.
Cc1nn(C)cc1C1C(C#N)=C(N)N(c2cccnc2)C2=C1C(=O)CCC2 (centres undefined)	-18.2	-1.3	0.0	2.2	1.1	0.7
O=C(NCc1ccccc1)c1cc(-c2cccc(O)c2)on1	31.7	0.6	-4.1	0.2	4.2	-4.6
O=S(=O)(/N=C(/NNS(=O)(=O)c1ccccc1)c1ccccc1)c1ccccc1	40.4	-0.8	-2.5	-0.5	-1.1	-4.1
CC(=O)c1cccc(CN2CCCC(N3CCN(c4ccccc4F)CC3)C2)c1 (centres undefined)	3.1	.	.	3.1	.	.
O=C(CSCc1ccco1)c1ccc(Cl)s1	47.8	1.5	-3.2	0.7	1.9	1.3
COc1ccc(OC)c(-c2c3c([nH]c(=S)c2C#N)CCCC3)c1	-27.4	4.2	3.4	-3.6	-1.0	2.9
Cc1ccc(N2C(=O)CS/C2=C(\C(Cl)=C(Cl)Cl)[N+](=O)[O-])cc1	79.9*	1.3	1.1	-0.6	-0.5	-9.8
COc1cccc(C2CC(=O)N3CN(c4cccc(Cl)c4C)CSC3=C2C#N)c1OC (centres undefined)	88.1*	10.7	-6.6	-0.2	-2.4	39.9
COc1ccc(C(=O)N=c2c(C#N)cc3c(=O)n4cccc(C)c4nc3n2Cc2ccco2)cc1	6.1	69.9*	-2.4	78.2*	0.0	.
CC(C)Oc1ccc(CNC(=S)N/N=C/c2cccnc2)cc1	41.6	-5.6	-1.5	2.8	9.2*	0.1
CC(C)(C)c1ccc(C(=S)N2CCN(c3ccccc3)CC2)cc1	-123.9	21.6	.	0.1	-0.3	-3.8
